One may read the EC50 as the concentration at which the effect is half-maximal.

SMILES strings stand for the structures.

Experimental findings from ChEMBL document CHEMBL1811845, “Modulation of GABAA-receptors by honokiol and derivatives: subtype selectivity and structure-activity relationship” (J Med Chem, 2011) are described below.

Test [1] addresses T1, GABA-A receptor alpha-1/beta-3 (Homo sapiens, UniProt P14867+P28472).
T1 sequence (P14867 whole entry): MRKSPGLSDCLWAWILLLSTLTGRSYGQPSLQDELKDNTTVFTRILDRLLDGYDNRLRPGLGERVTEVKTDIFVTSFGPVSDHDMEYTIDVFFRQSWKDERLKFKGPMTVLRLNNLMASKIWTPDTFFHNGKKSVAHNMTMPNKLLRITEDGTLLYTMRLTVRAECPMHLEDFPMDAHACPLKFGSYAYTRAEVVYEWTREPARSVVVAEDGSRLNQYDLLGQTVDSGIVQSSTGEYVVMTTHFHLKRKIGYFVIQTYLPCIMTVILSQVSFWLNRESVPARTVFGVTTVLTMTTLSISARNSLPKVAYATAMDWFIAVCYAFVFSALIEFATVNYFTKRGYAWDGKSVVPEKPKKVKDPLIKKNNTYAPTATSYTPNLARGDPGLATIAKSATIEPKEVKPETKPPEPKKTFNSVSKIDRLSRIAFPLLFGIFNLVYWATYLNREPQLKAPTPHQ
T1 sequence (P28472 whole entry): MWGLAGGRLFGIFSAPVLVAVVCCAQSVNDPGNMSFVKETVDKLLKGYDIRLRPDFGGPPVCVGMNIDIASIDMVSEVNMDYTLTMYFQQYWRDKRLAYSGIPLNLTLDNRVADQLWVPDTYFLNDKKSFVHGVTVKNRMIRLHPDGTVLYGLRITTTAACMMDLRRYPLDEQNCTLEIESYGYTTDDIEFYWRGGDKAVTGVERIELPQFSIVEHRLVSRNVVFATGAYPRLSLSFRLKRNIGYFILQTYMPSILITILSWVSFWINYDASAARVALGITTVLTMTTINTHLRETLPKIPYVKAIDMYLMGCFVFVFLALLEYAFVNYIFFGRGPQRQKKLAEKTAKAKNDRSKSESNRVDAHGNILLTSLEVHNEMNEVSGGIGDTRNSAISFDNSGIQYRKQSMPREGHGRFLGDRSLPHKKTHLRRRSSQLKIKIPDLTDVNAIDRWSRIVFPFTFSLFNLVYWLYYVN
Put plainly: Modulation of GABA Aalpha1beta3 receptor expressed in Xenopus laevis oocytes assessed as potentiation of GABA-induced chloride current at holding potential -70 mV by two-microelectrode voltage clamp technique. It is filed as cell-based, Oocyte.

The target of test [2] is GABA-A receptor alpha-1/beta-3 (Homo sapiens) (UniProt P14867+P28472). Put plainly: Modulation of GABA Aalpha1beta3 receptor expressed in Xenopus laevis oocytes assessed as potentiation of GABA-induced chloride current at holding potential -70 mV by two-microelectrode voltage clamp technique relative to GABA. It is filed as cell-based. Particulars: Oocyte. In short, it runs like this: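 α1β3 receptors were expressed in defolliculated stage V–VI Xenopus oocytes and kept at 18 °C in ND96, pH 7.4. Potentiation was computed as (I(GABA+compound)/IGABA)−1, and EC50 and Hill coefficient came from nonlinear fits. Matched DMSO was ≤0.3%.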

Test [3] is described as follows: Modulation of GABA alpha1beta2gamma2s receptor expressed in Xenopus laevis oocytes assessed as potentiation of GABA-induced chloride current at holding potential -70 mV by two-microelectrode voltage clamp technique. It is filed as cell-based. The following applies: Oocyte. In short, it runs like this:
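Oocytes were injected with α1, β2 and γ2s cRNAs mixed 1:1:10 and stored at 18 °C in ND96 (pH 7.4). GABA was applied at a concentration giving 3–7% of maximal current, determined for each oocyte. Enhancement was taken as (I(GABA+compound)/IGABA) − 1. Concentration–response data were fitted to a Hill equation. Control solutions carried equal DMSO, at most 0.3%.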

The test system of test [4] is Oocyte. As to the kind of experiment: Modulation of GABA alpha1beta2gamma2s receptor expressed in Xenopus laevis oocytes assessed as potentiation of GABA-induced chloride current at holding potential -70 mV at 10 uM by two-microelectrode voltage clamp technique relative to GABA. It counts as cell-based.
The target in test [5] is T2, Gamma-aminobutyric acid receptor subunit alpha-5/beta-2 (Homo sapiens, UniProt P31644+P47870).
T2 sequence (P47870 whole entry): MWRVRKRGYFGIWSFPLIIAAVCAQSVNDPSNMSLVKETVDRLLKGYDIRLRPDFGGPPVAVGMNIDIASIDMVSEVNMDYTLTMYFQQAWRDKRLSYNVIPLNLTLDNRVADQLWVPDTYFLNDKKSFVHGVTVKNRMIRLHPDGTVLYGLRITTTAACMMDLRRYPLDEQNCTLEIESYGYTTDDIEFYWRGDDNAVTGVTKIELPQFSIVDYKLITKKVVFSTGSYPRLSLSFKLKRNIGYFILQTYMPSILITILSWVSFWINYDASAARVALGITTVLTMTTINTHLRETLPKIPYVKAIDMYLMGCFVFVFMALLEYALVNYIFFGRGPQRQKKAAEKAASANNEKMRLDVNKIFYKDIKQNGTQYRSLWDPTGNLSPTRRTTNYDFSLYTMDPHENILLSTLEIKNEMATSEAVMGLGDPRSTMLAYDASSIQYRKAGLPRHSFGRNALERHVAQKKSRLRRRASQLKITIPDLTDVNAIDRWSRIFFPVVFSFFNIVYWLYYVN
T2 sequence (P31644 whole entry): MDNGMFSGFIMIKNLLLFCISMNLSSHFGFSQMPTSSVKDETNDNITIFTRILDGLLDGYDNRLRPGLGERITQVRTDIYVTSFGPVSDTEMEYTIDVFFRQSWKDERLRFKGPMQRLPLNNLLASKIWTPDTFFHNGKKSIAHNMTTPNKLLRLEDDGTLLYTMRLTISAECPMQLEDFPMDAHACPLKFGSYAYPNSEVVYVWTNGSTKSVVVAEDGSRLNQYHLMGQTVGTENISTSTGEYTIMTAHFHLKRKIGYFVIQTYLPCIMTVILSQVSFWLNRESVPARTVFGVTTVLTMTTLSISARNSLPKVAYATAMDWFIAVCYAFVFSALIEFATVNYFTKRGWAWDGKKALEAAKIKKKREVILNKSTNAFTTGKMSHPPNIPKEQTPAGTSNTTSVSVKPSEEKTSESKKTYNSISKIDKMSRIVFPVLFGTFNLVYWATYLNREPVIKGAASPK
Put plainly: Modulation of GABA Aalpha5beta2 receptor expressed in Xenopus laevis oocytes assessed as potentiation of GABA-induced chloride current at holding potential -70 mV by two-microelectrode voltage clamp technique. It counts as cell-based, Oocyte. The essentials:
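Stage V–VI Xenopus oocytes, defolliculated with 2 mg/mL collagenase, injected with α(1, 2, 3 or 5) and β2 cRNAs mixed 1:1, then kept at 18 °C in ND96 (pH 7.4). Enhancement = I(GABA+compound)/IGABA − 1. Curves were Hill-fitted for EC50. Bath DMSO was at most 0.3%, matched in controls.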

The target of test [6] is GABA-A receptor; GABA-A site (alpha1/beta2 interface) (Homo sapiens) (UniProt P14867+P47870). Put plainly: Modulation of GABA Aalpha1beta2 receptor expressed in Xenopus laevis oocytes assessed as potentiation of GABA-induced chloride current at holding potential -70 mV by two-microelectrode voltage clamp technique relative to GABA. It is filed as cell-based. The following applies: Oocyte. The essentials:
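Oocytes were injected with α1, α2, α3 or α5 plus β2 cRNA at a 1:1 ratio and stored at 18 °C in ND96, pH 7.4. Enhancement was (I(GABA+compound)/IGABA)−1, and concentration-response data were Hill-fitted for EC50 and nH. Matched DMSO was ≤0.3%.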

Take `C=CCc1ccc(O)c(-c2ccc(O)c(CC=C)c2)c1` [HONOKIOL]: the EC50 in test [1] was 59.6 µM; in test [3], 36.2 µM; in test [5], 23.4 µM. Moreover, the Smax worked out at 878% in test [2] and 1030% in test [6]. For the same compound, the Activity in test [4] was 101%.
